Screening results: PubChem BioAssay, The Scripps Research Institute Molecular Screening Center
CHO parental Ca = ATP-evoked calcium signal inhibitors, parental CHO, primary screen, counter-screen for OX1R antagonist project, cell-based, fluorescence, Fluo-8 calcium dye. parental CHO-K1, ATP-induced calcium, Fluo-8 fluorescence. inhibition, % at 5.6 µM. 0.63% of 330,000 active. AID 463079, 2010;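 active = inhibition above that plate's mean sample inhibition plus 3 SD, cut at about 26% in these data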;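 note: 0% = ATP-challenged DMSO wells and 100% = DMSO wells without ATP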
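Test system: untransfected parental CHO cell line; also added: ATP stimulus; dosing: 5.6 µM, single dose; signal: calcium-sensitive Fluo-8 fluorescence; measure: percent inhibition of ATP-evoked calcium rise, normalized to controls; benchmarks: low control ATP plus DMSO, high control DMSO only; replication: one well per compound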
OX1R antag-1 = OX1R (HCRTR1) antagonists, primary screen, fluorescence, CHO/OX1R cells, Fluo-8 calcium, orexin A. Fluo-8 calcium fluorescence. inhibition, % at 5 µM. 0.43% of 330,000 active. AID 434989, 2010;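 active = inhibition above its plate's threshold, mean inhibition of all tested compounds on the plate plus 3 SD, cut at about 37% in these data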;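 note: 0% = orexin A challenge wells and 100% = SB-334867-A antagonist wells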
GalR3 antag = GalR3 antagonists in HEK293 cells, primary screen, cell-based, fluorescence readout | HEK293 GalR3-CNG cAMP membrane potential fluorescence; galR3 body fused to GalR1 C-terminus | inhibition, % at 3 µM | 0.44% of 360,000 active;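 active = inhibition above the screen-wide average plus 3 SD, cut at about 13% in these data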;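 note: forskolin and galanin both at EC90 stimulate the cells; cAMP rise reported by CNG channel membrane potential dye signal; 0% = forskolin plus galanin with DMSO and 100% = forskolin alone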
Target sequence (O60755 1-299 limits assumed): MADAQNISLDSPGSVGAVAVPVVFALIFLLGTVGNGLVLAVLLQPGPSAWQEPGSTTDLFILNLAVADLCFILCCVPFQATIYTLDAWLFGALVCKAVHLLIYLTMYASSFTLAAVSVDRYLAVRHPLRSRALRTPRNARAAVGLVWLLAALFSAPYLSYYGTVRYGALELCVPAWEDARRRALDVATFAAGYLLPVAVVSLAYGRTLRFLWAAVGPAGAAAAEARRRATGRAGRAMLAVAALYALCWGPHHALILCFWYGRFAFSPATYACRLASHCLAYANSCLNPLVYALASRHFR
OX1R antag-2 = antagonists of human orexin 1 receptor (OX1R) | Orexin/Hypocretin receptor type 1 (Homo sapiens), O43613 | OX1R-expressing cells, FRET antagonist read-out | inhibition, % at 6.6 µM | 1.8% of 330,000 active; in the data active = inhibition mostly above about 38%, no sharp cut-off; inactive = mostly below about 40%;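 note: 0% = agonist challenge alone and 100% = reference antagonist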
GPR7 antagonist = GPR7 receptor antagonists, primary screen, cell-based, fluorescence, single concentration | Neuropeptides B/W receptor type 1 (Homo sapiens), P48145 | GPR7-expressing cells, fluorescence antagonist assay | inhibition, % at 4.4 µM | 1.1% of 290,000 active; in the data active = inhibition above about 16%, passing the limit was not always enough;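 note: cells stimulated with the agonist NPW; 0% = agonist with vehicle and 100% = vehicle without agonist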
Target sequence (P48145 whole entry, looked up): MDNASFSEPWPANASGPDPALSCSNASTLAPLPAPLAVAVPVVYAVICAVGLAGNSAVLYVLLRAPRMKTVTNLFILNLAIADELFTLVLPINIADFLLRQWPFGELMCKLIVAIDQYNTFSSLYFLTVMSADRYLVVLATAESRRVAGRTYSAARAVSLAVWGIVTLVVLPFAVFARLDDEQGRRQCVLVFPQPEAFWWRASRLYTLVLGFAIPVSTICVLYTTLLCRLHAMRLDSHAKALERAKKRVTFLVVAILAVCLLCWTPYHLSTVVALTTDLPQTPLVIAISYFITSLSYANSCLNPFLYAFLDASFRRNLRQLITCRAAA
GPR7 antag cf = GPR7 receptor antagonists, confirmation, cell-based, fluorescence, single concentration | shares compounds with GPR7 antagonist | GPR7-expressing cells, calcium fluorescence antagonist mode | inhibition, % at 4.4 µM | 52% of 2,400 active | AID 1952, 2009; in the data active = inhibition above about 24%;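 note: stimulated with the GPR7 agonist NPW; 0% = agonist plus vehicle and 100% = vehicle alone without agonist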
MCHR1 antagonist = MCHR1 antagonists in cells, counter-screen for GPR7 antagonist project, cell-based, fluorescence, human | shares compounds with GPR7 antagonist | MCHR1-expressing cells, fluorescence antagonist assay | inhibition, % at 4.4 µM | 62% of 2,400 active; in the data active = inhibition above about 22%;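 note: 0% = vehicle with agonist and 100% = vehicle without agonist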
* marks the source's active call; other numbers are inactive results; · = not tested or not shown. Sampled rows, rich in hits. Any-hit rate of the full collection: about 3.1%.

SMILES | CHO parental Ca | OX1R antag-1 | GalR3 antag | OX1R antag-2 | GPR7 antagonist | GPR7 antag cf | MCHR1 antagonist
CN1/C(=C\C(=O)COc2ccc3c(c2)OCO3)C(C)(C)c2ccccc21 | 7 | 21 | -1 | 63 | 28* | 12 | 44*
CN1CCC(N(C)CC(=O)Nc2cccc(Oc3ccccc3)c2)CC1 | -2 | -5 | -4 | 15 | 27* | 3 | 7
CCCCCCCCCCOC(=O)Cn1c(COc2ccccc2OC)[n+](C)c2ccccc21 | 84* | 77* | 4 | 32 | 53* | 98* | 107*
CCOc1cc(CNCCO)cc(Br)c1OCc1ccc(Cl)cc1 | 1 | 10 | -10 | 4 | 54* | 70* | 78*
COc1cccc(NC(=O)CN(C)C(=O)c2cccc(S(=O)(=O)N3CCN(c4ccccc4)CC3)c2)c1 | 14 | -2 | -3 | 12 | 24* | 16 | 39*
Cc1cc(O)cc(=O)n1-c1cccc([N+](=O)[O-])c1 | · | · | -7 | · | · | · | ·
Cc1nc2ccc([N+](=O)[O-])cc2c(=O)n1Cc1cccc(Br)c1 | 7 | -15 | -8 | 28 | 47* | 32* | 35*
FC(F)Sc1ccc(NC(=S)NCc2ccccc2)cc1 | 11 | -7 | -7 | 26 | 46* | 37* | 51*
CS(=O)(=O)c1ccc(C(=O)OCc2nnc(-c3ccc(Cl)cc3)o2)cc1[N+](=O)[O-] | 13 | 4 | · | 31 | 35* | 88* | 78*
CCOC(=O)Nc1cc(=O)c([N+](=O)[O-])c(N)[nH]1 | · | · | -5 | · | · | · | ·
O=C(/C=C(\Nc1cccc(OC(F)F)c1)c1ccccc1)c1ccccc1 | · | · | -8 | · | · | · | ·
Clc1ccccc1-c1nnn(Cc2ccc(-c3nn[nH]n3)cc2)n1 | -1 | -16 | -2 | 25 | 24* | 29* | 19
CCCCCCOC(=O)C[N+](C)(C)CCOC1CC2CCC1(C)C2(C)C (stereo not drawn) | 8 | 9 | 3 | 16 | 32* | 65* | 63*
COc1ccc2c(c1)/C(=C\c1cccc(/C=C3/C(=O)Nc4ccc(OC)cc43)n1)C(=O)N2 | · | · | -1 | · | · | · | ·
Cc1cc(F)ccc1S(=O)(=O)N1CCCOC1CNC(=O)C(=O)NCCc1ccccc1 (stereo not drawn) | -27 | -8 | -4 | 51 | -13 | · | ·
CCOc1ccc(S(=O)(=O)Nc2ccc(C(=O)N3CCCC3)cc2)cc1 | -10 | -21 | 0 | 12 | -9 | · | ·
Cc1cc2nc3c(=O)[nH]c(=O)[nH]c3nc2c([N+](=O)[O-])c1N | · | · | 0 | · | 25* | 13 | 4
OC1OC2COC(c3ccccc3)OC2C(O)C1O (stereo not drawn) | · | · | -6 | · | · | · | ·
Cc1ccc(NC(=O)c2nc(C)n(-c3ccc([N+](=O)[O-])cc3)n2)cc1 | -9 | -14 | · | 26 | -1 | · | ·
CCCS(=O)(=O)NC(=O)C1(C)CCN(C(=O)Cc2cccc(OC)c2)C1 (stereo not drawn) | · | · | -6 | · | · | · | ·
CCCCC(c1nnnn1C1CCCC1)N1CCN(C2CCCCC2)CC1 (stereo not drawn) | -17 | -30 | -3 | 5 | 42* | 47* | 21
COc1ccc(CCNCC(O)Cn2c3ccccc3c3ccccc32)cc1OC (stereo not drawn) | 16 | 23 | -12 | 0 | 43* | 56* | 74*
CCCCNc1c(-c2ccc(OC)c(SC(C)CC)c2)nc2ccc(Cl)cn12 (stereo not drawn) | -12 | -18 | 2 | 15 | · | · | ·
Cc1ccccc1CN(c1ccc(C(=O)N2CCc3ccccc3C2)cc1)S(C)(=O)=O | -9 | -21 | 1 | 20 | 28* | 52* | 58*
O=C(O)CCCC[n+]1ccccc1 | · | · | -7 | · | · | · | ·
SMILES | CHO parental Ca | OX1R antag-1 | GalR3 antag | OX1R antag-2 | GPR7 antagonist | GPR7 antag cf | MCHR1 antagonist
Cc1ccccc1CN1C[C@@H]2C[C@@H](c3cn[nH]c3-c3ccc(F)cc3)N3CCC[C@@]23C1=O | -15 | -24 | -9 | 19 | · | · | 14
CCN=C1S/C(=C\c2ccc(O)c(OCC)c2)C(=O)N1CC | -29 | -42 | -4 | 24 | -32 | · | ·
CCC(C)(C(=O)NC1CCCC1)N(Cc1ccco1)C(=O)c1ccc2c(c1)OCO2 (stereo not drawn) | -11 | -30 | -7 | 11 | 31* | 37* | 20
COc1cc(NC(=O)CNc2cccc(S(=O)(=O)N3CCCC3)c2)cc(OC)c1 | 13 | 4 | -3 | 48 | 31* | 4 | 19
COC(=O)c1nc2nc(C)cc(C(F)(F)F)n2n1 | 1 | -6 | 0 | 13 | -6 | · | ·
O=C(NCc1cccnc1)C1C2C=CC(C2)C1C(=O)Nc1cccc(C(F)(F)F)c1 (stereo not drawn) | · | · | -4 | · | · | · | ·
CC(=O)O[C@@H]1C[C@H]2C(C)(C)C(=O)C=C[C@]2(C)[C@H]2CC[C@@]3(C)[C@H](c4ccoc4)OC(=O)[C@H]4O[C@]43[C@@]21C | -6 | -19 | -5 | 17 | 28* | 42* | 18
COCCCn1cc(CN(C)C2CN(Cc3cn(CCCOC)nn3)S(=O)(=O)C2)nn1 (stereo not drawn) | · | · | -2 | · | · | · | ·
COC(=O)c1cc2c(c3c4cc(F)ccc4n(S(=O)(=O)c4cccc(C)c4)c13)C(=O)N(Cc1ccco1)C2 | · | · | -3 | · | · | · | ·
Cc1ccc(OCCn2c(CCCO)nc3ccccc32)cc1 | -6 | -21 | 1 | 13 | 23* | 11 | 7
Cc1ccc2c(c1)c1c(n2CC(O)CNC2CCCCC2)CCCC1 (stereo not drawn) | 19 | -4 | -6 | 13 | 32* | 56* | 54*
CCN(c1ccccc1)S(=O)(=O)c1cc(C(=O)O)ccc1C | -10 | -14 | -3 | 9 | -9 | · | ·
COC(=O)c1cccc(NC(=O)c2cnccn2)c1 | · | · | -9 | · | 24* | 8 | 1
CCc1nc2ccc(C(=O)NCc3ccccc3OC)cn2c1N(C)Cc1ccc(N(C)C)cc1 | · | · | -5 | · | · | · | ·
CC(NC(=O)Nc1ccc2c(c1)OCO2)C1CCCO1 (stereo not drawn) | 0 | 1 | -5 | 11 | 99* | -5 | 18
CC(C)C(NC(=O)c1ccc(C(C)(C)C)cc1)C(=O)NCC(c1ccccc1)N(C)C (stereo not drawn) | -17 | -19 | -6 | 8 | 22* | 5 | 8
COC(=O)C[C@H]1C[C@H]2c3cc(NC(=O)NC4CCCC4)ccc3O[C@H]2[C@@H](CO)O1 | · | · | -4 | · | · | · | ·
